ABCB6 inh MLPCN – human ABCB6 transporter inhibition. Q9NP58. K562-ABCB6 porphyrin accumulation, flow cytometry, 1 h; hits give low values. fluorescence ratio to DMSO, % at 10 µM. 0.19% of 360,000 active. AID 602162;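 active means fluorescence ratio to DMSO below 75%, the collection mean minus 3 SD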;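 further: signal is porphyrin accumulated inside mitochondria; 100% equals median channel fluorescence of DMSO control wells; lower ratio means ABCB6 inhibition with less porphyrin fluorescence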
Target sequence (Q9NP58 whole entry, looked up): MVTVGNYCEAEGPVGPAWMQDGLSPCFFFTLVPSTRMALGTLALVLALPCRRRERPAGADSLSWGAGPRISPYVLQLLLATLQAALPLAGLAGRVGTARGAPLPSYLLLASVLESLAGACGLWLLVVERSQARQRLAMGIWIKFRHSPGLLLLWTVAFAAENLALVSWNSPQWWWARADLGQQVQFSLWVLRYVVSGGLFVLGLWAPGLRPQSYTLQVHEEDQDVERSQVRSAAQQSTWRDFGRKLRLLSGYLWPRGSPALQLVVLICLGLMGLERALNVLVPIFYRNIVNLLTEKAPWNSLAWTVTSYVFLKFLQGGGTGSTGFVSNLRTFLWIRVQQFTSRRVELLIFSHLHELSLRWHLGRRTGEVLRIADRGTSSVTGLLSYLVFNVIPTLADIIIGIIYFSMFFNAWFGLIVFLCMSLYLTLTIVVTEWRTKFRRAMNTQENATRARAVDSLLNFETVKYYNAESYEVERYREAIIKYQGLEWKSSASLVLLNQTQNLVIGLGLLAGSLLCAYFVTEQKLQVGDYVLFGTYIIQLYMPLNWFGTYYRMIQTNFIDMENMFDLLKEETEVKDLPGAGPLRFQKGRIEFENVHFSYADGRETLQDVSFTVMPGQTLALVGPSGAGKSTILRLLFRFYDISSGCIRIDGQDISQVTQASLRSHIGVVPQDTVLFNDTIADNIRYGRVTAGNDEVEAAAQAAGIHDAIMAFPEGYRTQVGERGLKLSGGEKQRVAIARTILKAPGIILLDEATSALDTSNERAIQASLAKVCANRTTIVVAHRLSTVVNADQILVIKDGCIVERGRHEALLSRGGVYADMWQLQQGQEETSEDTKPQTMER
iPSC survival up – hiPSC single-cell survival enhancement; survival enhancement, % at 20 µM; ATPlite luminescence; 100% = ROCK inhibitor wells, 0% = DMSO; 0.044% of 360,000 active; in the data active means survival enhancement above about 18%;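 further: cells exposed to compounds for 16 hours before the ATP read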
PG9 binder – small molecules binding HIV-1 gp120 antibody PG9; TR-FRET gp120-PG9 antibody binding; inhibition, % at 6.7 µM; 0.43% of 360,000 active; AID 624416; in the data active means inhibition above about 8.5%
Arr AP2 block – inhibitors of human beta-arrestin and AP2 interaction; FITC-arrestin peptide / GST-AP2 beads, flow cytometry; AP2 beta2 appendage carries R879A mutation; inhibition, % at 10 µM; 0.31% of 340,000 active; AID 504490;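 active means inhibition above a set limit, near 3 SD of compounds lacking own fluorescence, cut at about 54% in these data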;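 further: plate controls were DMSO wells for no effect and 5 µM unlabelled arrestin peptide for full effect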
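Assay system: GST-AP2 R879A bound to glutathione beads, E. coli-expressed; Medium: PBS with 0.05% Tween 20 and 0.1% BSA; Also added: fluorescein-tagged arrestin peptide at 50 nM final; Timing: 12 min plus 1 h, RT; Measured by: flow cytometry, FL1 (488/535 nm); Evaluation: percent drop in bead-associated FITC signal.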
PG9 bind confirm – confirmation of small molecules binding HIV-1 gp120 antibody PG9; shares compounds with PG9 binder; TR-FRET PG9 antibody binding, biochemical; inhibition, % at 6.7 µM; 90% of 1,500 active; AID 651571; in the data active means inhibition above about 9%
PGV04 Ab binding – counter-screen for PG9 binders: binding control antibody PGV04; shares compounds with PG9 binder; TR-FRET PGV04 antibody-gp120 binding, biochemical; inhibition, % at 6.7 µM; 95% of 1,500 active; AID 651604; in the data active means inhibition above about 9.5%
PG9 bind DR – small molecules binding HIV-1 gp120 antibody PG9; shares compounds with PG9 binder; IC50, µM; 95 tested, under 10 active; TR-FRET PG9 antibody-gp120 binding inhibition; in the data active means IC50 below about 10 µM
PGV04 binding DR – binds control antibody PGV04 in PG9 counter-screen | shares compounds with PG9 binder | TR-FRET binding to control antibody PGV04 | IC50, µM | 20% of 95 active | AID 651937
PG126 DR counter – binds control antibody PG126 in PG9 counter-screen; 20% of 95 active; TR-FRET binding to antibody PG126, counterscreen; IC50, µM; shares compounds with PG9 binder
Numbers without * were called inactive; i = inactive; . = no result shown. In the library only some 0.89% were active in any assay of this set; here they are far more common. Unless noted, no stated cut-off is given here; in the data, active means IC50 below about 9 µM; inactive means the rest.

SMILES | ABCB6 inh MLPCN | iPSC survival up | PG9 binder | Arr AP2 block | PG9 bind confirm | PGV04 Ab binding | others
OCCN1CCN(c2nc(NCc3ccco3)c3ccccc3n2)CC1 | 101 | 1 | 0 | 9 | . | .
O=c1[nH]c2cc3c(cc2cc1C(c1nnnn1C1CCCC1)N1CCSCC1)OCCO3 (stereo not given) | 104 | 0 | 21* | 8 | 42* | 29* | PG9 bind DR=i;PGV04 binding DR=8*;PG126 DR counter=7.8*
Nc1ccn([C@@H]2O[C@H](C(=O)N3CCN(CCO)CC3)[C@@H](O)[C@H]2O)c(=O)n1 | . | . | -3 | . | . | .
COc1ccc(-c2cc(NC(=O)Cc3c[nH]c4ccccc34)ccc2Nc2cccnc2)cc1F | . | . | -1 | . | . | .
CCc1cccc(C)c1NC(=O)c1cc(=O)[nH]c2ccc(S(=O)(=O)N3CCOCC3)cc12 | 89 | 1 | 14* | -22 | 18* | 28*
O=C(Nc1nc2ccccc2n1CCOc1ccccc1)c1ccco1 | 98 | 3 | -1 | 10 | . | .
O=C(CCSc1nnc2ccccn12)Nc1ccc(F)cc1 | 104 | 0 | 1 | 2 | . | .
Cc1ccc(O)c(N=CC2=C(O)c3ccccc3C2=O)c1 | 104 | -3 | 18* | 4 | 24* | 31*
O=c1oc2cc(O)c(Cl)cc2c2ccccc12 | 96 | 0 | 66* | 6 | 62* | 82*
CC1CC(C)CN(C(=O)COC(=O)c2ccc(Cl)nc2)C1 (stereo not given) | 98 | 0 | 2 | 52 | . | .
COc1cccc(-c2cccc3c4c([nH]c23)[C@@H]2C[C@H]3[C@@H](C(=O)N2CC4)[C@H](C)ON3C)c1 | . | . | 0 | . | . | .
COc1ccc(Cl)cc1NC(=O)c1[nH]c(C)c(C(C)=O)c1C | 90 | 0 | 27* | 40 | 28* | 31*
CCCCN1CC(COCc2ccccc2)Oc2cccc(N3CCCCC3)c2S1(=O)=O (stereo not given) | . | . | -2 | . | . | .
CC(C)[C@H](NC(=O)C1CC1)C(=O)N1CCC[C@H]1C(=O)NCc1ccccc1 | . | . | -1 | . | . | .
O=C(Cc1cn(Cc2ccccc2)c2ccccc12)Nc1ccc(Nc2cccnc2)c(Br)c1 | . | . | -4 | . | . | .
CCC(C)N(Cc1ccc(OC)cc1OC)S(=O)(=O)c1cc(Br)ccc1Br (stereo not given) | . | . | -1 | . | . | .
CN(CC(=O)Nc1ccc(F)cc1)C(=O)CCc1nc2sc3c(c2c(=O)[nH]1)CCCC3 | 96 | 0 | 15* | -9 | 13* | 31*
COc1cc(C(=O)Oc2ccccc2)ccc1OCc1c(C)noc1C | 95 | -1 | 11* | 33 | 17* | 13* | PG9 bind DR=>67;PGV04 binding DR=>67;PG126 DR counter=>67
CC(C)CC(=O)C1CCCN(C(=O)c2ccc3oc(Cc4ccccc4)nc3c2)C1 (stereo not given) | 99 | 0 | -3 | 19 | . | .
O=C(Cn1cccc1C(=O)c1ccccc1)NCCc1ccc(Cl)cc1 | 97 | 0 | 9.4* | -18 | 7 | 10*
Cc1nc2ccc(NC(=O)c3ccco3)cc2nc1C | 87 | -1 | 0 | 39 | . | .
O=C1C(=O)N(Cc2ccncc2)C(c2ccccc2F)/C1=C(\O)c1ccc2c(c1)OCCO2 (stereo not given) | 101 | 0 | 16* | -8 | 32* | 31* | PG9 bind DR=i;PGV04 binding DR=5.3*;PG126 DR counter=7.8*
CCN(CC)CCN1C(=O)C(O)=C(C(=O)c2cc3cccc(OC)c3o2)C1c1ccc(F)cc1 (stereo not given) | 102 | -1 | 14* | 0 | 30* | 37*
CC(C)[C@H](NC(=O)CC1CCCC1)C(=O)N1CCC[C@H]1C(=O)NCc1ccccc1 | . | . | 0 | . | . | .
CCc1ccccc1NC(=O)CNC(=O)CCc1nc2sc3c(c2c(=O)[nH]1)CCCC3 | 100 | -1 | 19* | 11 | 21* | 38*
C[C@@H]1ON(C)[C@H]2C[C@H]3c4[nH]c5cccc(-c6ccccc6F)c5c4CCN3C(=O)[C@@H]12 | . | . | 1 | . | . | .
